{
  "source": "ChEMBL document CHEMBL5661979",
  "about": "“Pharmacological inhibition of BMK1 suppresses tumor growth through promyelocytic leukemia protein” (Cancer Cell, 2010)",
  "key": {"[1]": {"assay": "Toxicity in C57Bl/6 mouse assessed as effect on calcium level at 50 mg/kg, ip for 14 days (reference value: 9.9 mg/dl)", "type": "organism-based", "conditions": "in vivo, 336 h, time 14 day"}, "[2]": {"target": "Mitogen-activated protein kinase kinase kinase 4 (Homo sapiens, UniProt Q9Y6R4)", "sequence (Q9Y6R4 whole entry)": "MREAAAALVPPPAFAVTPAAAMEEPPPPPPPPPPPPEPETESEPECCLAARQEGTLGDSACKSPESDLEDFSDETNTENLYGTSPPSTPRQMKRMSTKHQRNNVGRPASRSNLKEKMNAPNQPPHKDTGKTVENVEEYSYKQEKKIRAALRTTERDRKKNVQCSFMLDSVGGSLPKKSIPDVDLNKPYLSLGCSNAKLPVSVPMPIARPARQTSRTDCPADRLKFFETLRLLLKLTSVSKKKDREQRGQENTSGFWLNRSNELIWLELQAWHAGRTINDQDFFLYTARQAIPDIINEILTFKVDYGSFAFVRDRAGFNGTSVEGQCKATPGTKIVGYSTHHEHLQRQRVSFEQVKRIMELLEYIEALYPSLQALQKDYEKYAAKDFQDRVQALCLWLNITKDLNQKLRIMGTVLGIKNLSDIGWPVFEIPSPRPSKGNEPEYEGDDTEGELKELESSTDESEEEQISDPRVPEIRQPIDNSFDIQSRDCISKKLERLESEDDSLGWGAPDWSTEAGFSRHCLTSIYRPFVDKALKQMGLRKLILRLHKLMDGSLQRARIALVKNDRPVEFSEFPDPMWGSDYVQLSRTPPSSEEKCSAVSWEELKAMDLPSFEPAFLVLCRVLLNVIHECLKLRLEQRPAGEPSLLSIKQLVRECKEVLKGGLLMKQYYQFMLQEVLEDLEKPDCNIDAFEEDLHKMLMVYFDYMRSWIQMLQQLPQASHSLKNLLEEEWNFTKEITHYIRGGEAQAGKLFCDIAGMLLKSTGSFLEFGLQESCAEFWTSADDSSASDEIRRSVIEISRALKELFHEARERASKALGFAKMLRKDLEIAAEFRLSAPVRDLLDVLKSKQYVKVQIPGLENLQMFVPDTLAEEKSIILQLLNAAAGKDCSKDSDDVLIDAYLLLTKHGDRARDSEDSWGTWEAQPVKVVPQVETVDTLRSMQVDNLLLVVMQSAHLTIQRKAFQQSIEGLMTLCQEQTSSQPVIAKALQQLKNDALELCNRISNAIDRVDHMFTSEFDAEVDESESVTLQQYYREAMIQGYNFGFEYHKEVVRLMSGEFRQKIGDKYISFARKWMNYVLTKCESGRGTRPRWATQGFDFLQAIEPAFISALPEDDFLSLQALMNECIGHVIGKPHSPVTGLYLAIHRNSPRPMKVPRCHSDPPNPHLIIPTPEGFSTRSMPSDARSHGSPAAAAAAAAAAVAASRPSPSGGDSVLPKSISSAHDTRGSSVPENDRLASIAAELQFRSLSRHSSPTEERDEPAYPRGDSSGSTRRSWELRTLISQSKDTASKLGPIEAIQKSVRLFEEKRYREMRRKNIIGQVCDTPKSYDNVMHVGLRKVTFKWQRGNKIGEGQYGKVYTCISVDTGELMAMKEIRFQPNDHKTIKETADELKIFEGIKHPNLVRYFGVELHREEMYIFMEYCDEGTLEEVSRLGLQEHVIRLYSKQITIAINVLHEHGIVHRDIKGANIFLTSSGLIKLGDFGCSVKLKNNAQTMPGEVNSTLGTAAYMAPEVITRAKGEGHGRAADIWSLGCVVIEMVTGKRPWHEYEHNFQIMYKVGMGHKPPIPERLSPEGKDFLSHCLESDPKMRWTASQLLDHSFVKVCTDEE", "assay": "Inhibition of MAP3K4 in human HeLa cells lysate pre incubated for 15 mins followed by ATP acyl phosphate probe addition and measured after 10 mins by LC-MS/MS analysis", "type": "subcellular"}, "[3]": {"target": "Cyclin-dependent kinase 16 (Homo sapiens, UniProt Q00536)", "assay": "Inhibition of PCTAIRE1 in human HeLa cells lysate at 50 uM pre incubated for 15 mins followed by ADP acyl phosphate probe addition and measured after 10 mins by LC-MS/MS analysis relative to control", "type": "subcellular", "conditions": "time 25.0 min"}, "[4]": {"assay": "Toxicity in C57Bl/6 mouse assessed as effect on phosphorus level at 50 mg/kg, ip for 14 days (reference value: 6.8 mg/dl)", "type": "organism-based", "conditions": "in vivo, 336 h, time 14 day"}, "[5]": {"assay": "Toxicity in C57Bl/6 mouse assessed as effect on injection site at 50 mg/kg, ip for 14 days", "type": "organism-based", "conditions": "in vivo, 336 h, time 14 day"}, "[6]": {"assay": "Inhibition of MST4/YSK1 in human HeLa cells lysate at 2 uM pre incubated for 15 mins followed by ATP acyl phosphate probe addition and measured after 10 mins by LC-MS/MS analysis relative to control", "conditions": "25 min, condition cancer"}, "[7]": {"target": "Cyclin-dependent kinase 11B (Homo sapiens, UniProt P21127)", "assay": "Inhibition of PITSLRE in human HeLa cells lysate at 50 uM pre incubated for 15 mins followed by ATP acyl phosphate probe addition and measured after 10 mins by LC-MS/MS analysis relative to control", "type": "subcellular", "conditions": "time 25.0 min"}, "[8]": {"target": "Tyrosine-protein kinase ABL (Homo sapiens, UniProt P00519+P42684)", "assay": "Inhibition of ABL1/2 in human HeLa cells lysate pre incubated for 15 mins followed by ATP acyl phosphate probe addition and measured after 10 mins by LC-MS/MS analysis", "type": "subcellular", "in_short": "(§1)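 HeLa cell lysates (5 mg/mL total protein) were preincubated with inhibitor at 0, 0.8, 2, 10 or 50 μM for 15 min. ATP or ADP acylphosphate probe was then added (5 μM final) for 10 min, and reactions were stopped with urea. Up to four fragment ions per kinase probe-peptide were quantified by targeted MS. % inhibition was taken relative to untreated lysate. Run in duplicate.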"}, "[9]": {"target": "Cyclin-dependent kinase 9 (Homo sapiens, UniProt P50750)", "assay": "Inhibition of CDK9 in human HeLa cells lysate at 2 uM pre incubated for 15 mins followed by ATP acyl phosphate probe addition and measured after 10 mins by LC-MS/MS analysis relative to control", "type": "subcellular", "conditions": "time 25.0 min", "in_short": "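KiNativ profiling in HeLa lysate (5 mg/mL total protein). Lysate incubated 15 min with inhibitor at 50, 10, 2, 0.8 or 0 μM. ATP or ADP acylphosphate probe then added (5 μM final) and reacted 10 min. Reaction stopped with urea and analysed by targeted MS, using up to four fragment ions per kinase peptide-probe conjugate. % inhibition taken against untreated lysate. Run in duplicate.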"}, "[10]": {"target": "T1, STE20-related kinase adapter protein beta (Homo sapiens) (UniProt Q9C0K7)", "T1 sequence (whole entry)": "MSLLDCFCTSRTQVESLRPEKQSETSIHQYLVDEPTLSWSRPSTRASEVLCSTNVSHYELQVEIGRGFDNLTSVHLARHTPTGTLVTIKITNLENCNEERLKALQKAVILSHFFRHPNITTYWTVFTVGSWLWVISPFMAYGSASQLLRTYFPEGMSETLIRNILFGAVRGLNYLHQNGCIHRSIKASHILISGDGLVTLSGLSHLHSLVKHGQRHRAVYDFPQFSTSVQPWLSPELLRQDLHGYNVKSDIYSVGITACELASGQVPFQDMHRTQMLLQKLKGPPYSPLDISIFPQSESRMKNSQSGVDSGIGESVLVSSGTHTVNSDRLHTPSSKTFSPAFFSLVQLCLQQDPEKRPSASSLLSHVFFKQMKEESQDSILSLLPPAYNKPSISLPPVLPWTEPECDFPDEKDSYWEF", "assay": "Inhibition of ALS2CR2 in human HeLa cells lysate at 2 uM pre incubated for 15 mins followed by ADP acyl phosphate probe addition and measured after 10 mins by LC-MS/MS analysis relative to control", "type": "subcellular", "conditions": "time 25.0 min", "in_short": "as §1"}, "[11]": {"target": "Ribosomal protein S6 kinase alpha-1 (Homo sapiens, UniProt Q15418)", "assay": "Inhibition of RSK1 domain 2 K2 site in human HeLa cells lysate at 50 uM pre incubated for 15 mins followed by ADP acyl phosphate probe addition and measured after 10 mins by LC-MS/MS analysis relative to control", "type": "subcellular", "conditions": "time 25.0 min"}, "[12]": {"target": "Serine/threonine-protein kinase WNK1 (Homo sapiens, UniProt Q9H4A3)", "sequence (Q9H4A3 whole entry, looked up)": "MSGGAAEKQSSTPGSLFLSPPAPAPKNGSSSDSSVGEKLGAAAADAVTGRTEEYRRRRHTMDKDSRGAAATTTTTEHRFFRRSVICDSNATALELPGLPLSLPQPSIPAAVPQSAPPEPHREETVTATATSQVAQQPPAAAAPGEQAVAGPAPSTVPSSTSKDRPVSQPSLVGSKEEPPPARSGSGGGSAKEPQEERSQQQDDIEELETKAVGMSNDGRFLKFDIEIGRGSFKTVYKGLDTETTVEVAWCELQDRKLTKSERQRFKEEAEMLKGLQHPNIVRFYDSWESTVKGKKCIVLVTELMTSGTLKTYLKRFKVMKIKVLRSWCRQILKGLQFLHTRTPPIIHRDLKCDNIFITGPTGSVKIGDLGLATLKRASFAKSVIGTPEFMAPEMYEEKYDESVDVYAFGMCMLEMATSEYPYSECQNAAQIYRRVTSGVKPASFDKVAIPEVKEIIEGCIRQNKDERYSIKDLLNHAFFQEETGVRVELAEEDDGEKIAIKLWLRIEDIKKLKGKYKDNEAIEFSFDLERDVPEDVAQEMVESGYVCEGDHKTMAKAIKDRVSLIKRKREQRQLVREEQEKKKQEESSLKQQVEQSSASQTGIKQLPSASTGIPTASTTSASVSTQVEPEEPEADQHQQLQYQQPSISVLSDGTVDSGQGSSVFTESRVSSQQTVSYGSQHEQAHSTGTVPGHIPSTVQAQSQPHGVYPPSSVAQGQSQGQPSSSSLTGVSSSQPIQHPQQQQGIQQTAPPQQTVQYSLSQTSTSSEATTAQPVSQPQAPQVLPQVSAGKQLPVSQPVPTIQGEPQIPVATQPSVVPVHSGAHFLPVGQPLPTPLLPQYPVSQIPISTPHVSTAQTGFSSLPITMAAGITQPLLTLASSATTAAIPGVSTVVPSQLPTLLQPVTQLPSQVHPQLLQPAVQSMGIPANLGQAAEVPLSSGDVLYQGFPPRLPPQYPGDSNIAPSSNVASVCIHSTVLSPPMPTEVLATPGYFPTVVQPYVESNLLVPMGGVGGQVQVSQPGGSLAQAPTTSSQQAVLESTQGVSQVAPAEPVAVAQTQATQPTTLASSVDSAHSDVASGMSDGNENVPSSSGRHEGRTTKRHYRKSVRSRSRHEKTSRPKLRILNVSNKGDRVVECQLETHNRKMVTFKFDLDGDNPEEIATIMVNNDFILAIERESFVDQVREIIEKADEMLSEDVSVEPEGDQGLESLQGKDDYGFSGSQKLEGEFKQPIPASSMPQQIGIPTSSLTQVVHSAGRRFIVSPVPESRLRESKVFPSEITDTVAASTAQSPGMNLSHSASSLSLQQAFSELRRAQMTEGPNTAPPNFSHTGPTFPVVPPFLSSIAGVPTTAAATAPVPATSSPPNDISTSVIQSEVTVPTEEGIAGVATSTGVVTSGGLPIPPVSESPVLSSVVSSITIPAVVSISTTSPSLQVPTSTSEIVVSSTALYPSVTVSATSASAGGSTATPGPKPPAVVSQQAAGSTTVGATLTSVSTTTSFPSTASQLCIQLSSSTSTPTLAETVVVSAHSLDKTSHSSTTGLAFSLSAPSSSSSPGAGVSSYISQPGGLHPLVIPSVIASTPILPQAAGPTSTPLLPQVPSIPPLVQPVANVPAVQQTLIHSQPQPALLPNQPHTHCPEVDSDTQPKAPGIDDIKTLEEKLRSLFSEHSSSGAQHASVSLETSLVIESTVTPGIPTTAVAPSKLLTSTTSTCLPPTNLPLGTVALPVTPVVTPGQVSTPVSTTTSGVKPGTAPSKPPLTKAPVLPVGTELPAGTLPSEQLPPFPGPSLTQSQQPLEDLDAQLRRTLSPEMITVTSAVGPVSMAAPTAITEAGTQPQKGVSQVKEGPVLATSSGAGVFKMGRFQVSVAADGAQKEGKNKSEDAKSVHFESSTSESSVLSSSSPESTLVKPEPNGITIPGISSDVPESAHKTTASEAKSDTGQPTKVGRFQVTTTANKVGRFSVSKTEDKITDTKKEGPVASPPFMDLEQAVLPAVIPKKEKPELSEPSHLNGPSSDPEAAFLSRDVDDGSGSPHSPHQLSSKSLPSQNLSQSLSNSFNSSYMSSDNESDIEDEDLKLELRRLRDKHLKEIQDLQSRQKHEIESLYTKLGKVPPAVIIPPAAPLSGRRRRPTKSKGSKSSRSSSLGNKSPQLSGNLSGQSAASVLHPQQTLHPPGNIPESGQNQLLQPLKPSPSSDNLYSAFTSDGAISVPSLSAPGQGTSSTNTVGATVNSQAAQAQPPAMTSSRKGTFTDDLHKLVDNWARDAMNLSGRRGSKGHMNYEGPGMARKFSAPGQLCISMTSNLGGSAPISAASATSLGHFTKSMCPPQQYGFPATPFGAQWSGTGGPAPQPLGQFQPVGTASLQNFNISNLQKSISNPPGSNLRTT", "assay": "Inhibition of Wnk1 in human HeLa cells lysate at 50 uM pre incubated for 15 mins followed by ATP acyl phosphate probe addition and measured after 10 mins by LC-MS/MS analysis relative to control", "type": "subcellular", "conditions": "time 25.0 min"}, "[13]": {"target": "T2, Phosphorylase b kinase gamma catalytic chain, liver/testis isoform (Homo sapiens) (UniProt P15735)", "T2 sequence (whole entry)": "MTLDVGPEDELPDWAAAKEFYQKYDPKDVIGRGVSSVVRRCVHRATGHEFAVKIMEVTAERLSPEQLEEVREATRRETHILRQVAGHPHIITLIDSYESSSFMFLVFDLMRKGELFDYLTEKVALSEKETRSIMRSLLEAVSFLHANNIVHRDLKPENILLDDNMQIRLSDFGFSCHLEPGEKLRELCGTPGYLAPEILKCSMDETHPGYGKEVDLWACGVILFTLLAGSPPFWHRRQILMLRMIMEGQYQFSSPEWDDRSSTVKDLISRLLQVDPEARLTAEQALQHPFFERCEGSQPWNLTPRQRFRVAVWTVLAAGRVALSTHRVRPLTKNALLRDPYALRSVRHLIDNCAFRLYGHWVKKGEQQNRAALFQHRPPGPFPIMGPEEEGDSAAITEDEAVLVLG", "assay": "Inhibition of PHKg2 in human HeLa cells lysate at 2 uM pre incubated for 15 mins followed by ATP acyl phosphate probe addition and measured after 10 mins by LC-MS/MS analysis relative to control", "type": "subcellular", "conditions": "time 25.0 min"}, "[14]": {"target": "Dual specificity mitogen-activated protein kinase kinase 3 (Homo sapiens, UniProt P46734)", "assay": "Inhibition of MAP2K3 in human HeLa cells lysate pre incubated for 15 mins followed by ATP acyl phosphate probe addition and measured after 10 mins by LC-MS/MS analysis", "type": "subcellular"}, "[15]": {"target": "Serine/threonine-protein kinase Chk1 (Homo sapiens, UniProt O14757)", "sequence (O14757 whole entry)": "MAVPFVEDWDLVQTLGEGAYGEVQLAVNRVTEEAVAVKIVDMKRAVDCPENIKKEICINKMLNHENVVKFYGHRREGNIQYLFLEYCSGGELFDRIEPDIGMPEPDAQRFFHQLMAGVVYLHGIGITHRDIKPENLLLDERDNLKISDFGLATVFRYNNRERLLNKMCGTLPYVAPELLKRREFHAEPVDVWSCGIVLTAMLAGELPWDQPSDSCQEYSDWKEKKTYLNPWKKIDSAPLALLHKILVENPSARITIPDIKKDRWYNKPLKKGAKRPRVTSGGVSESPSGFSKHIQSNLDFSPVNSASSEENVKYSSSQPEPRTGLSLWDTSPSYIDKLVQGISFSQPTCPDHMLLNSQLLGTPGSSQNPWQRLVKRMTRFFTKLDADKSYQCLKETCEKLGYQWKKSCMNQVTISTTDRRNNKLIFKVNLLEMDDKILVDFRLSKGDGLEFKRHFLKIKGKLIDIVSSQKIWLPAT", "assay": "Inhibition of CHK1 inactive site in human HeLa cells lysate pre incubated for 15 mins followed by ATP acyl phosphate probe addition and measured after 10 mins by LC-MS/MS analysis", "type": "subcellular"}, "SRSF protein kinase 1": {"target": "SRSF protein kinase 1 (Homo sapiens, UniProt Q96SB4)", "sequence (Q96SB4 whole entry)": "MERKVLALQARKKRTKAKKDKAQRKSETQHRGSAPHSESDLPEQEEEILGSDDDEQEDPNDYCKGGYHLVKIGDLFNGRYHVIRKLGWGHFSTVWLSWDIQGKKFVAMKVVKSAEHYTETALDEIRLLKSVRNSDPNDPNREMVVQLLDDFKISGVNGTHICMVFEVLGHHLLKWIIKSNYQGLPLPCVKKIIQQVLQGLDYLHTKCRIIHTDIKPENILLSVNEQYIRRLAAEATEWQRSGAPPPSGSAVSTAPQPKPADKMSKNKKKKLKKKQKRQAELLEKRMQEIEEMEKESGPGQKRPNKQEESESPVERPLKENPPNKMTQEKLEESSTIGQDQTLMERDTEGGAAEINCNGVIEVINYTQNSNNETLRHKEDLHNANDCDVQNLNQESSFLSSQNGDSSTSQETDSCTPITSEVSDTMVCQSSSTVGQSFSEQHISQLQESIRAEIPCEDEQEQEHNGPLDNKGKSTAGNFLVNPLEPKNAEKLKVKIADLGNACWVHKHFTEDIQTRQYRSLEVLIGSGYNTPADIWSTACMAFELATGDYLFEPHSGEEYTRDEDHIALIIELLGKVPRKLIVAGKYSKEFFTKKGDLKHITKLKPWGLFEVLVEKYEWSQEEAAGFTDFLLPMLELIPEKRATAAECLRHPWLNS", "assay": "Inhibition of SRPK1 in human HeLa cells lysate at 2 uM pre incubated for 15 mins followed by ATP acyl phosphate probe addition and measured after 10 mins by LC-MS/MS analysis relative to control", "type": "subcellular", "conditions": "time 25.0 min"}, "Ephrin type-A receptor 2": {"target": "Ephrin type-A receptor 2 (Homo sapiens, UniProt P29317)", "assay": "Inhibition of EphA2 in human HeLa cells lysate at 10 uM pre incubated for 15 mins followed by ATP acyl phosphate probe addition and measured after 10 mins by LC-MS/MS analysis relative to control", "type": "subcellular", "conditions": "time 25.0 min"}},
  "data": [
    {"smiles": "CCOc1cc(N2CCC(O)CC2)ccc1Nc1ncc2c(n1)N(C)c1ccccc1C(=O)N2C", "values": [
      {"measurement": "Activity", "setting": "[1]", "result": 9.1, "unit": "mg/dL"},
      {"measurement": "IC50", "setting": "[2]", "result": "> 50", "unit": "µM"},
      {"measurement": "inhibition", "setting": "[3]", "result": 11.3, "unit": "%"},
      {"measurement": "Activity", "setting": "[4]", "result": 6.4, "unit": "mg/dL"},
      {"measurement": "Activity", "setting": "[5]", "result": "Non-Toxic"},
      {"measurement": "inhibition at 2 µM", "setting": "[6]", "result": -6.9, "unit": "%"},
      {"measurement": "inhibition", "setting": "[7]", "result": -8.6, "unit": "%"},
      {"measurement": "IC50", "setting": "[8]", "result": "> 50", "unit": "µM"},
      {"measurement": "inhibition", "setting": "[9]", "result": 11.6, "unit": "%"},
      {"measurement": "inhibition", "setting": "[10]", "result": 17, "unit": "%"},
      {"measurement": "inhibition", "setting": "[11]", "result": 65.6, "unit": "%"},
      {"measurement": "inhibition", "setting": "[12]", "result": -9.5, "unit": "%"},
      {"measurement": "inhibition", "setting": "[13]", "result": 3.7, "unit": "%"},
      {"measurement": "IC50", "setting": "[14]", "result": "> 50", "unit": "µM"},
      {"measurement": "IC50", "setting": "[15]", "result": "> 50", "unit": "µM"},
      {"measurement": "inhibition", "setting": "SRSF protein kinase 1", "result": -2, "unit": "%"},
      {"measurement": "inhibition", "setting": "Ephrin type-A receptor 2", "result": -3.9, "unit": "%"}
    ]}
  ]
}
